Source: ChEMBL document CHEMBL5647699, “Discovery of a chemical probe for PRDM9” (Nat Commun, 2019)
Calls of active or inactive are those of the source. No cut-off for these calls is given here.

Legend:
Spermatocyte [1] = assay: Induction of meiotic defect in wild type mouse spermatocyte assessed as non homologous synapsis by SYCP1/SYCP3 staining based immunofluorescence assay; assay type: functional, cell-based
[2] = tested on: Histone-lysine N-methyltransferase PRDM9 (Homo sapiens), Q9NQV7 [UNDEFINED MUTATION]; assay: Inhibition of PRDM9 mutant (unknown origin) expressed in […] cells assessed as reduction in H3k4me3 expression at TSS region of endogenous chromatin at 2.5 to 10 uM measured after 48 hrs by ChIP qPCR analysis; assay type: cell-based; conditions: HEK293T, dose 2.5-10 µM
How it was run: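 HEK293T cells transfected with empty vector, wild-type or catalytically dead PRDM9 and treated with 0.1% DMSO or compound for 48 h; formaldehyde fixed, sonicated chromatin (50 μg) immunoprecipitated with anti-H3K4me3 or anti-H3; qPCR at PRDM9-bound and control loci; mean ± s.d. of technical replicates, representative of two experiments.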

HEK-293T [3] = assay: Cytotoxicity against HEK293T cells at 3 uM measured after 4 days by IncuCyte zoom live-cell imaging analysis; assay type: toxicity, cell-based; conditions: human, 96 h, time 4 day
[4] = target: Histone-lysine N-methyltransferase PRDM9 (Homo sapiens) (UniProt Q9NQV7); assay: Inhibition of PRDM9 (unknown origin) in presence of SAH
[5] = target: Histone-lysine N-methyltransferase PRDM9 (Homo sapiens) (UniProt Q9NQV7); assay: Inhibition of PRDM9 (unknown origin) at 1 to 10 uM; conditions: dose 1-10 µM
RPMI-8226 = assay: Cytotoxicity against human RPMI-8226 cells at upto 30 uM measured for 3 to 6 days by celltiter glo assay; assay type: functional, cell-based; conditions: time 3-6 day
[6] = target: Mu-type opioid receptor (Homo sapiens) (UniProt P35372); assay: Agonist activity at MOR receptor (unknown origin) by Glo Sensor assay; assay type: functional
[7] = target: Alpha-2B adrenergic receptor (Homo sapiens) (UniProt P18089); assay: Agonist activity at adrenergic alpha 2b receptor (unknown origin) by Glo Sensor assay; assay type: functional
[8] = target: Histamine H3 receptor (Homo sapiens) (UniProt Q9Y5N1); assay: Agonist activity at Histamine H3 (unknown origin) by Glo Sensor assay; assay type: functional
MCF7 = assay: Cytotoxicity against human MCF7 cells assessed as reduction in cell viability at 10 uM measured on day 5 by IncuCyte zoom live-cell imaging analysis; assay type: functional, cell-based; conditions: time 5.0 day
How it was run: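 MCF7 cells seeded, treated next day with 10 μM compound in a 5-day proliferation assay; cell number counted by live-cell imaging after Vybrant DyeCycle Green staining.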

HCC1806 = assay: Cytotoxicity against human HCC1806 cells at upto 30 uM measured for 3 to 6 days by celltiter glo assay; assay type: functional, cell-based; conditions: time 3-6 day
HCC1143 = assay: Cytotoxicity against human HCC1143 cells at upto 30 uM measured for 3 to 6 days by celltiter glo assay; assay type: functional, cell-based; conditions: time 3-6 day
[9] = target: Histone-lysine N-methyltransferase PRDM7 (Homo sapiens) (UniProt Q9NQW5); assay: Binding affinity to PRDM7 (unknown origin) assessed as thermal stability by measuring change in melting temperature at 250 uM by SYPRO orange dye based differential scanning fluorimetry
How it was run: (§1)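 DSF with 250 μM compound; proteins at 0.02 mg mL⁻¹ final in 0.1 M HEPES pH 7.5, 150 mM NaCl with 2 mM SAM; ΔTm (Tm ligand − Tm apo) above 2 °C taken as binding.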

[10] = target: Alpha-2B adrenergic receptor (Homo sapiens) (UniProt P18089); assay: Antagonist activity against adrenergic alpha 2b receptor (unknown origin) by Glo Sensor assay; assay type: functional
[11] = target: Muscarinic acetylcholine receptor M2 (Homo sapiens) (UniProt P08172); assay: Agonist activity at muscarinic M2 receptor (unknown origin) by Glo Sensor assay; assay type: functional
MDA-MB-436 = assay: Cytotoxicity against human MDA-MB-436 cells at upto 30 uM measured for 3 to 6 days by celltiter glo assay; assay type: functional, cell-based; conditions: time 3-6 day
CAL-85-1 = assay: Cytotoxicity against human CAL-85-1 cells at upto 30 uM measured for 3 to 6 days by celltiter glo assay; assay type: functional, cell-based; conditions: time 3-6 day
[12] = target: Histone-lysine N-methyltransferase PRDM9 (Homo sapiens) (UniProt Q9NQV7); assay: Inhibition of FLAG tagged PRDM9 transfected in HEK293T cells assessed as reduction in trimethylation of ectopic H3K4 measured after 20 hrs by Western blot analysis; assay type: cell-based; conditions: dose <= 10.0 µM
[13] = target: Histone-lysine N-methyltransferase PRDM9 (Homo sapiens) (UniProt Q9NQV7); assay: Binding affinity to PRDM9 (unknown origin) assessed as thermal stability by measuring change in melting temperature at 250 uM by SYPRO orange dye based differential scanning fluorimetry; how it was run: as §1
[14] = target: Histone-lysine N-methyltransferase PRDM9 (Homo sapiens) (UniProt Q9NQV7); assay: Inhibition of FLAG tagged PRDM9 transfected in HEK293T cells assessed as reduction in trimethylation of endogenous H3K4 measured after 20 hrs by Western blot analysis; assay type: cell-based; conditions: dose <= 10.0 µM
HEK-293T [15] = assay: Cytotoxicity against HEK293T cells at 10 uM measured after 4 days by IncuCyte zoom live-cell imaging analysis; assay type: toxicity, cell-based; conditions: human, 96 h, time 4 day
[16] = target: Muscarinic acetylcholine receptor M2 (Homo sapiens) (UniProt P08172); assay: Antagonist activity against muscarinic M2 receptor (unknown origin) by Glo Sensor assay; assay type: functional
[17] = target: Histone-lysine N-methyltransferase PRDM9 (Homo sapiens) (UniProt Q9NQV7); assay: Inhibition of FLAG tagged PRDM9 transfected in human MCF7 cells cotransfected with H3-GFP assessed as inhibition of trimethylation H3K4 at upto 10 uM measured after 20 hrs by Western blot analysis; assay type: cell-based
HEK-293T [18] = assay: Cytotoxicity against HEK293T cells at 10 uM measured after 24 hrs by IncuCyte zoom live-cell imaging analysis; assay type: toxicity, cell-based; conditions: human
How it was run: (§2)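 HEK293T cells seeded, treated next day with compound for 1 day; cell number counted by live-cell imaging after Vybrant DyeCycle Green staining; mean ± sd, n = 3.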

[19] = target: Histone-lysine N-methyltransferase PRDM9 (Homo sapiens) (UniProt Q9NQV7); assay: Binding affinity to PRDM9 (unknown origin) (195 to 415 residues) at 20 uM measured at 60 to 120 secs in presence of SAH by surface plasmon resonance assay; conditions: time 60-120 sec
Spermatocyte [20] = assay: Induction of meiotic defect in wild type mouse spermatocyte assessed as effect on paring of chromosomal homolog by SYCP1/SYCP3 staining based immunofluorescence assay; assay type: functional, cell-based
[21] = target: Mu-type opioid receptor (Homo sapiens) (UniProt P35372); assay: Antagonist activity against MOR receptor (unknown origin) by Glo Sensor assay; assay type: functional
SK-MM-2 = assay: Cytotoxicity against human SK-MM-2 cells at upto 30 uM measured for 3 to 6 days by celltiter glo assay; assay type: functional, cell-based; conditions: time 3-6 day
HEK-293T [22] = assay: Cytotoxicity against HEK293T cells at 3 uM measured after 24 hrs by IncuCyte zoom live-cell imaging analysis; assay type: toxicity, cell-based; conditions: human; how it was run: as §2

Chain of Histone-lysine N-methyltransferase PRDM9 (Homo sapiens) (Q9NQV7 whole entry, the tested form may be a part): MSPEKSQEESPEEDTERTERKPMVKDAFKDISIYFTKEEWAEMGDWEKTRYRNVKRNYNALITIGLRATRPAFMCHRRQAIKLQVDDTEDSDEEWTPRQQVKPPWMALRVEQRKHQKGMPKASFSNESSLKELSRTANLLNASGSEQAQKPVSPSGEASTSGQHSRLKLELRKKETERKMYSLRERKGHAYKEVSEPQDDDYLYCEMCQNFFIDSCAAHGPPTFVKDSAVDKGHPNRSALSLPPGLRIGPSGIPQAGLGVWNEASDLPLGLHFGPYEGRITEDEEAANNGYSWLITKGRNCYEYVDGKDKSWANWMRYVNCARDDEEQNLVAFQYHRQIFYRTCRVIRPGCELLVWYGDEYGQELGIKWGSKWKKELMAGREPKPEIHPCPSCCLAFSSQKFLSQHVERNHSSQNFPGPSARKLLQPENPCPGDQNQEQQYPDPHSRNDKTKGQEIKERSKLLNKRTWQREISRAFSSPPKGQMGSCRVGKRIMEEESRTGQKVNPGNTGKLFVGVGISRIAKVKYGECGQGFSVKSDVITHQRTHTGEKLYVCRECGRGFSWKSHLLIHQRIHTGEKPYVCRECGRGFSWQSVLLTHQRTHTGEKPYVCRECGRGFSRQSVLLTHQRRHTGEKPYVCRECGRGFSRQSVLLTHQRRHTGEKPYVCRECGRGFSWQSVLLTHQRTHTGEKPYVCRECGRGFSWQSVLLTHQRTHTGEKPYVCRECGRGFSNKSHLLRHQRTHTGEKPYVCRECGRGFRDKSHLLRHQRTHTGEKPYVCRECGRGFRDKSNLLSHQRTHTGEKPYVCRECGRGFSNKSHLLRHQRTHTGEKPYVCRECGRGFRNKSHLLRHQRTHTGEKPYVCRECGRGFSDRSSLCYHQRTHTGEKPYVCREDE
Chain of Mu-type opioid receptor (Homo sapiens) (P35372 whole entry): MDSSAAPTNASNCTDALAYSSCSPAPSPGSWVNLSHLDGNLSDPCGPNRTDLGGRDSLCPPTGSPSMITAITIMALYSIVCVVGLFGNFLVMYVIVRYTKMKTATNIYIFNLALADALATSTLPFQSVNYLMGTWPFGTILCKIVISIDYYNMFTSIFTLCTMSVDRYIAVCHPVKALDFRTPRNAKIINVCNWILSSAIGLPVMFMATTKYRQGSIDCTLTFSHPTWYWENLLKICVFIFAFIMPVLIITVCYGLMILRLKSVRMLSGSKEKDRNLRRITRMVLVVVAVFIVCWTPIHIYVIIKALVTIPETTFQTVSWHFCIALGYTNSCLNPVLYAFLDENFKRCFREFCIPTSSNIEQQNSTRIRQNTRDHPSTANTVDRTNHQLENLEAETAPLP
Chain of Muscarinic acetylcholine receptor M2 (Homo sapiens) (P08172 whole entry): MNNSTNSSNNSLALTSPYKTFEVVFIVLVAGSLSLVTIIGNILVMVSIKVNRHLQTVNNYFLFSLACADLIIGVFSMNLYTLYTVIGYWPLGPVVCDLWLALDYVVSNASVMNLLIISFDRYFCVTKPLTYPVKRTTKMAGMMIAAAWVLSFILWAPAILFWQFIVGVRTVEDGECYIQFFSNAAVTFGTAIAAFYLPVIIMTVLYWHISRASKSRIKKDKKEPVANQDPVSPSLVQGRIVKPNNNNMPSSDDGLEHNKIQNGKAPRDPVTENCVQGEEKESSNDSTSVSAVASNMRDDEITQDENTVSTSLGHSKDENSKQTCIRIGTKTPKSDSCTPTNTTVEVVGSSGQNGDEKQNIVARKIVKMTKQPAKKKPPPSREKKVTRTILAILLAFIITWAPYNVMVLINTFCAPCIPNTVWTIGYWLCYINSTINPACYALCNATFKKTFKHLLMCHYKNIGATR
Chain of Alpha-2B adrenergic receptor (Homo sapiens) (P18089 whole entry): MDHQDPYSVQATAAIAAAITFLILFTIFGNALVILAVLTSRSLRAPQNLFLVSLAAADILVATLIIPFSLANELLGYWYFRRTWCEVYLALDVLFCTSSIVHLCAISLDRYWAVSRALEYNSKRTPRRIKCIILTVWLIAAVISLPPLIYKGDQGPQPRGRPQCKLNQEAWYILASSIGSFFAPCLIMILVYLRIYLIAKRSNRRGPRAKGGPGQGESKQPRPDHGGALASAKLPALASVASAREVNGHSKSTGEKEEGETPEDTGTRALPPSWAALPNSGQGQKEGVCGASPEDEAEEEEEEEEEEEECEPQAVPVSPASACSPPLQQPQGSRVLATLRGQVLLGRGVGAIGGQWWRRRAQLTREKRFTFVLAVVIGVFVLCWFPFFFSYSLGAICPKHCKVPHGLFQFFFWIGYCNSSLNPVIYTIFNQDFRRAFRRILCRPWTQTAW
Chain of Histone-lysine N-methyltransferase PRDM9 (Homo sapiens), Q9NQV7 [UNDEFINED MUTATION] (Q9NQV7 whole entry, looked up, change not shown): as the sequence (Q9NQV7 whole entry, the tested form may be a part) above
Chain of Histone-lysine N-methyltransferase PRDM7 (Homo sapiens) (Q9NQW5 whole entry): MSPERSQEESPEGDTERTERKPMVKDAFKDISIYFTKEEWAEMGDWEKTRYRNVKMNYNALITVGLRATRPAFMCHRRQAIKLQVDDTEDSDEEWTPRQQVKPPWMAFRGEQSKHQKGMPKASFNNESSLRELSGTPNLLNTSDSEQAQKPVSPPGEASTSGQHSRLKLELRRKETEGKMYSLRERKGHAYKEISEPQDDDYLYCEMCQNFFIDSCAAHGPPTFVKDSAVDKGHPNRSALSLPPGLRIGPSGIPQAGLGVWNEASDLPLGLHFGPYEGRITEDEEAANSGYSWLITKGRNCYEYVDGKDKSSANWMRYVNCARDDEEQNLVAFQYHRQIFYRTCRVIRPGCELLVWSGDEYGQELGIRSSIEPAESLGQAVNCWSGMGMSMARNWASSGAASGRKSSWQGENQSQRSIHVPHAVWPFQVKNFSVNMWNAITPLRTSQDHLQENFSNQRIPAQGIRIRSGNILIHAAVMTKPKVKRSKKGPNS
Chain of Histamine H3 receptor (Homo sapiens) (Q9Y5N1 whole entry): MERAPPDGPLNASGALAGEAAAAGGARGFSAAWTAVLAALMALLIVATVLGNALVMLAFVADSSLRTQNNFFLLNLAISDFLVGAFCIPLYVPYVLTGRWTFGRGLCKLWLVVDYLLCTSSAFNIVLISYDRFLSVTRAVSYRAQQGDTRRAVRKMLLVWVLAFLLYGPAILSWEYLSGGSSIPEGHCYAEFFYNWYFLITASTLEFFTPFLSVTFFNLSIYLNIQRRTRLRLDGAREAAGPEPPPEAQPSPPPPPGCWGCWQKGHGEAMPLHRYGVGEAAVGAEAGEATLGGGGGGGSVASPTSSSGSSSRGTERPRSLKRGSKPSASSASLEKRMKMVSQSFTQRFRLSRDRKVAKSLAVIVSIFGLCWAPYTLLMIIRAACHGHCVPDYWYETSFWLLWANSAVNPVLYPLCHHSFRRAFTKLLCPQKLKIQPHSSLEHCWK

inhibition [2]: inactive | inhibition [4]: inactive | inhibition [5]: Active | Activity [6]: inactive | Activity [7]: inactive | Activity [8]: inactive | ΔTm [9]: > 2 °C | Activity [10]: inactive | Activity [11]: inactive | inhibition [12]: Dose-Dependent Effect | ΔTm [13]: > 2 °C | inhibition [14]: Dose-Dependent Effect | Activity [16]: inactive | inhibition [17]: Active | Activity [19]: inactive | Activity [21]: inactive
SMILES: COc1cc(OC)cc(-c2noc(N3CCN(C)C4(CCN(c5ccnc(C)c5)CC4)C3)n2)c1
Activity (Spermatocyte [1]): Active | Activity (HEK-293T [3]): Non-Toxic | Activity (RPMI-8226): inactive | Activity (MCF7): inactive | Activity (HCC1806): inactive | Activity (HCC1143): inactive | Activity (MDA-MB-436): inactive | Activity (CAL-85-1): inactive | Activity (HEK-293T [15]): Toxic | Activity (HEK-293T [18]): Toxic | Activity (Spermatocyte [20]): Active | Activity (SK-MM-2): inactive | Activity (HEK-293T [22]): Non-Toxic
